# Test results: publication PMC6013806 (Chemical Science, 2016)
# Key:
# [1] = target: Relaxin Family Peptide Receptor 1 (RXFP1), human, stably expressed in HEK-293T cells (human) (UniProt Q9HBX9); experiment: competition binding with Eu3+-labelled H2 relaxin on whole cells
# [2] = cited from earlier work
# [3] = cited from earlier work; remark: listed apart in the source
# [4] = tested on: MMP-2 in rat renal myofibroblasts; experiment: MMP-2 levels by gelatin zymography, rat renal myofibroblasts; type: cell-based
# In short: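 Rat renal myofibroblasts were isolated from injured kidneys 3 days after unilateral ureteric obstruction. They were exposed to test compound at 16.8 nM (≃100 ng mL−1) for 72 h, with or without an RXFP1 antagonist (relaxin B-chain Arg13/Arg17→Lys); H2 relaxin was run at equivalent concentration. MMP-2 in media diluted 1:5–1:10 was read by gelatin zymography and densitometry. Three experiments were run in duplicate.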
# human RXFP1 [5] = target: T1, human RXFP1 (Homo sapiens, UniProt Q9HBX9); experiment: cAMP reporter gene assay, HEK-293T cells expressing human RXFP1; type: cell-based; settings: HEK-293T cells stably expressing RXFP1
# T1 sequence (Q9HBX9 1-757): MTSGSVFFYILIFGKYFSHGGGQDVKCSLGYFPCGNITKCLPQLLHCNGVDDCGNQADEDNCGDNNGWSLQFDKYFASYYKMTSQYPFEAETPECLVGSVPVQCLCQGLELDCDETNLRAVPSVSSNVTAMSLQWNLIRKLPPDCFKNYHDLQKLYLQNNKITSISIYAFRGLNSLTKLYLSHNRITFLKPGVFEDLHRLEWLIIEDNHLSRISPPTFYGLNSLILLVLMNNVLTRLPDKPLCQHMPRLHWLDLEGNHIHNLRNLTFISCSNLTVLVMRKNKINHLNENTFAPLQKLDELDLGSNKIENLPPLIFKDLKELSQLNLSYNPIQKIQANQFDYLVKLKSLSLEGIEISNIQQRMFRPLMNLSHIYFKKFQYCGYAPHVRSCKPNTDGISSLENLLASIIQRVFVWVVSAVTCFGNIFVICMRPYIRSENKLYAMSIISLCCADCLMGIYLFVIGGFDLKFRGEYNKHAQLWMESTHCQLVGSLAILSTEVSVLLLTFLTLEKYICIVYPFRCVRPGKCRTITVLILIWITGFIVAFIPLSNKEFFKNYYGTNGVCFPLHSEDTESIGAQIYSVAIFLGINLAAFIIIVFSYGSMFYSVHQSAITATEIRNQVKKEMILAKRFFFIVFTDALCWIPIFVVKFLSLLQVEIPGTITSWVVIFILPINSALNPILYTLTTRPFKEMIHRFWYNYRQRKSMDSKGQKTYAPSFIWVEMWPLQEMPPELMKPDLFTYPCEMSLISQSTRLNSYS
# In short: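 HEK-293T cells expressing human RXFP1 were co-transfected with a pCRE β-galactosidase cAMP reporter plasmid and plated. After 24 h they were incubated with increasing concentrations of test peptide in parallel with H2 relaxin. Points were run in triplicate, with ≥3 independent experiments; pEC50 values were derived.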
# human RXFP1 [6] = target: T1, human RXFP1; experiment: Competition binding with europium-labelled H2 relaxin in HEK-RXFP1 cells; settings: HEK-293T cells stably expressing RXFP1; compared with B7-33
# In short: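 Whole-cell competition binding on HEK-293T cells stably transfected with RXFP1. Cells were grown in RPMI 1640 with 10% FCS, penicillin, streptomycin and 2 mM L-glutamine, then plated on poly-L-lysine-coated wells. Eu3+-labelled H2 relaxin was competed by increasing concentrations of unlabelled test peptide. % specific binding was measured in triplicate wells, repeated ≥3 times; one-site fit gave pIC50.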
compound,measurement,setting,value
B7-33 (H2 relaxin B-chain-only analogue) (peptide),pKi,[1],5.54
B1-29: native H2 relaxin B-chain with 29 residues,functional activity,[2],functionally inactive
same,solubility in water,[3],insoluble in water
Human gene-2 relaxin (ligand),pKi,[1],8.96
Cc1cc(Cn2cnc3c2C[C@@H](C(=O)O)N(C(=O)C(c2ccccc2)c2ccccc2)C3)ccc1N(C)C [PD123319],effect of antagonist alone on basal MMP-2 expression,[4]; antagonist alone,neither the RXFP1 nor AT2 receptor antagonists alone affected basal MMP-2 expression
same,effect of antagonist on MMP-promoting effects of B7-33,[4]; rat renal myofibroblasts treated with B7-33,completely blocked
"AcB7-33: Acetylated B7-33 (Ac-VIKLCGRELVRAQIAICGMSTWSKRSL-NH2; cysteine pairing not given here; UniProt P04090 31-57, looked up, fragment)",cAMP activity at HEK-RXFP1 (in words),human RXFP1 [5],no change
same,binding affinity at HEK-RXFP1 (in words),human RXFP1 [6],no change
